The values that follow come from publication PMC6175093 (Journal of Clinical Pharmacology, 2018).

A short description of series [1]: Safety and tolerability in phase 1 study. The class given is in vivo, human. In short, it runs like this: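 Healthy adults in a two-period crossover: single oral 4-mg rosiglitazone alone, and the test compound (1250 mg on day 1, 750 mg daily for 7 days) with rosiglitazone on day 3. Dosing was fasted. Adverse events were recorded from informed consent until 14 days after the last dose and graded by intensity.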

Series [2] is classed as in vivo, human. The conditions noted are these: for AUC / AUC_%Extrap_obs: geometric mean (CV%). An outline of the steps: (§1)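 Randomized two-sequence crossover in healthy adults, ≥10-day washout. Single oral 4-mg rosiglitazone was given alone on day 1, or on day 3 of the test compound regimen (1250 mg loading dose on day 1, then 750 mg once daily for 7 more days), after a 10-h fast. K2EDTA blood was drawn predose to 120 h and plasma stored at ~−70°C. LC-MS/MS, LLOQ 0.500 ng/mL. GMR (90%CI) came from a linear mixed effect model.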

Series [3] can be described thus: Phase 1 study: plasma PK of SCY‐078 after loading dose and repeat daily doses. The class given is in vivo, human. An outline of the steps:
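Healthy adults fasted 10 h, then took the oral test compound: 1250-mg loading dose on day 1, then 750 mg once daily for 7 more days. Blood was drawn predose and 0.5–24 h on day 1, predose and 0.5–16 h on day 3, and as troughs before dosing on days 4–8. K2EDTA plasma was centrifuged at 2000 g and stored at ~−70°C. Validated LC-MS/MS, LLOQ 5.00 ng/mL.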

The subject of series [4] is Candida and Aspergillus species clinical isolates. The conditions noted are these: cited from earlier work.
Another series relates to other CYP isoforms. Conditions: ref Wring SA, Park SM, unpublished data on file; cited from earlier work.
The conditions of series [5]: cited from earlier work.
For series [6], the system named is CYP2C8. Briefly: In vitro CYP2C8 inhibition. It is filed as in vitro ADME.
For a further series, the system named is Candida species. Conditions: in vivo murine models for invasive fungal infections with Candida species; cited from earlier work.
The conditions of series [7]: phase 1 drug‐drug interaction study; cited from earlier work.
For series [8], the system named is CYP2C8. Conditions: inhibition of CYP2C8‐mediated N‐desethyl‐amodiaquine activity; ref Wring SA, Park SM, unpublished data on file; cited from earlier work.
The format of series [9] is in vivo, human. Conditions: metabolite; for t½: mean (SD); for Tmax: median (minimum, maximum). An outline of the steps: as §1
[10] abbreviates: all treatments pooled, 24 subjects.
The mark [11] stands for this setting: both, human, plasma, oral, 4 mg.
Setting [12] is: rosiglitazone 4 mg + SCY‐078 750 mg, day 3, n = 17.
The mark [13] stands for this setting: rosiglitazone 4 mg alone, day 1, n = 17.
The mark [14] stands for this setting: both, human, plasma, po, 1250 mg.
Where [15] appears, read: rosiglitazone 4 mg + SCY‐078 750 mg, day 3, n = 17, geometric mean (CV%).
Setting [16] is: rosiglitazone 4 mg alone, day 1, n = 17, geometric mean (CV%).

Like-named read-outs stand apart in the source and are kept apart here.

As to `CN(CCOc1ccc(CC2SC(=O)NC2=O)cc1)c1ccccn1` (stereo not shown) [Rosiglitazone, rosiglitazone], in series [1] (all treatments pooled (rosiglitazone alone and with SCY‐078), 24 subjects), the “treatment‐emergent AE: diarrhea” value was 58.3%. In series [1] (setting [10]), the “serious AEs and deaths” value is given as “no serious AEs”; the “treatment‐emergent AE: abdominal pain” value came out at 41.7%; the “treatment‐emergent AE: contact dermatitis” value is 8.3%; the “treatment‐emergent AE: dizziness” value worked out at 8.3%. Moreover, in [1] (setting [10]), the “treatment‐emergent AE: headache” value was 16.7%, the “treatment‐emergent AE: menstruation irregularity” value came to 12.5%, the “treatment‐emergent AE: nausea” value was found to be 41.7% and the “treatment‐emergent AE: somnolence” value is 8.3%. For the same compound, the “treatment‐emergent AE: vomiting” value in series [1] (setting [10]) was 25%. Moreover, the tolerability entry in series [1] (rosiglitazone in the presence and absence of repeat doses of SCY‐078, healthy subjects) is “generally well tolerated”. Moreover, in [2] (setting [11]), the Cmax was 295 ng/mL; the Tmax amounted to 30 min; the half-life – broadly, how long it takes for the measured level to halve – was 222 min. For the same compound, the AUC in series [2] (both, human, plasma, oral, AUC0‐24h, rosiglitazone 4 mg + SCY‐078 750 mg, day 3, n = 17) came to 1420 µg·h/mL. Further, in series [2] (both, human, plasma, oral, AUC0‐last, rosiglitazone 4 mg + SCY‐078 750 mg, day 3, n = 17), the AUC was found to be 1440 µg·h/mL. In series [2] (geometric mean ratio (90%CI)), the “AUC0‐24h GMR rosiglitazone + SCY‐078 vs rosiglitazone alone” value is 0.98 (0.89‐1.08), the “AUC0‐last GMR rosiglitazone + SCY‐078 vs rosiglitazone alone” value is given as 0.99 (0.90‐1.10), the “AUC GMR rosiglitazone + SCY‐078 vs rosiglitazone alone” value is given as 0.99 (0.90‐1.10) and the “Cmax GMR rosiglitazone + SCY‐078 vs rosiglitazone alone” value is on record as 0.80 (0.70‐0.90). In addition, the AUC_%Extrap_obs in series [2] (setting [12]) was 0.71 (62.2) %. Also, the AUC_%Extrap_obs in [2] (setting [13]) is recorded as 0.58 (74.3) %.
As for `CC(C)[C@@H](C)[C@@]1(C)CC[C@]2(C)[C@H]3CC[C@@H]4[C@@]5(COC[C@@]4(C)[C@@H](OC[C@](C)(N)C(C)(C)C)[C@H](n4ncnc4-c4ccncc4)C5)C3=CC[C@@]2(C)[C@@H]1C(=O)O` [SCY‐078], the Tmax in series [3] (both, human, plasma, oral) turned out to be 6 h. In addition, in series [3] (setting [14]), the AUC is 11600 ng·h/mL, the Tmax came to 6 h and the concentration at 24 h was 294 ng/mL. Further, in [3] (both, human, plasma, po, 1250 mg, Cmax, day 1, oral 1250‐mg loading dose, fasted, geometric mean (CV%)), the Cmax is 783 ng/mL. Also, the “maximum concentration in plasma” value in series [3] (day 3, once‐daily oral regimen, molar equivalent of ∼0.93 μg/mL) turned out to be 1.28 µM. For the same compound, the absorption entry in [3] (following the loading dose and repeated daily doses) is on record as “well absorbed”. The “in vitro activity against Candida and Aspergillus species clinical isolates” value in [4] is listed as “potent in vitro activity”. Also, the “activity against azole‐resistant, most echinocandin‐resistant, and multidrug‐resistant strains of Candida species” value in [4] (in vitro) is “retained activity”. Besides, in the series with other CYP isoforms, the “IC50 values for other CYP isoforms, fold higher than CYP2C8” value is listed as greater than 5 fold. Also, in series [5], the “binding to plasma proteins” value is 99.7%. The “unbound concentration in plasma as % of the CYP2C8 IC50” value with CYP2C8 [6] (day 3 Cmax, based on 99.7% binding to plasma proteins) is recorded as roughly 3%. In addition, the “plasma Cmax exceeds the in vitro CYP2C8 IC50” value with CYP2C8 [6] (day 3 total Cmax vs IC50) is “approximately 4 fold”. Further, in the series with Candida species, the efficacy target exposure is listed as 11.2 μg·h^2/mL. In addition, the interaction with tacrolimus result in series [7] was “no clinically relevant interaction”. In addition, the 50% inhibitory concentration (IC50) (as a rule, the concentration that inhibits the measured activity by half) in the series on CYP2C8 [8] was roughly 300 nM.
As to `O=C1NC(=O)C(Cc2ccc(OCCNc3ccccn3)cc2)S1` (stereo not shown) [N‐Desmethylrosiglitazone, N‐desmethylrosiglitazone], the AUC in series [9] (0 to infinity, rosiglitazone 4 mg + SCY‐078 750 mg, day 3, n = 17, geometric mean (CV%)) is on record as 2260 (15.5) μg·hr/mL. Further, in series [9] (geometric mean ratio (90%CI)), the “AUC0‐24h GMR rosiglitazone + SCY‐078 vs rosiglitazone alone” value is given as 0.97 (0.89‐1.06), the “AUC0‐last GMR rosiglitazone + SCY‐078 vs rosiglitazone alone” value is 1.03 (0.95‐1.12), the “AUC GMR rosiglitazone + SCY‐078 vs rosiglitazone alone” value is on record as 1.03 (0.95‐1.12) and the “Cmax GMR rosiglitazone + SCY‐078 vs rosiglitazone alone” value is on record as 0.97 (0.88‐1.07). Further, in series [9] (setting [15]), the AUC0‐24h was 1310 ng·h/mL, the AUC0‐last was determined as 2240 ng·h/mL, the AUC_%Extrap_obs is listed as 0.90 (45.6) % and the Cmax is given as 70.4 (16.4) ng/mL. In series [9] (setting [12]), the t½ is recorded as 15.2 (2.3) h and the Tmax is listed as 8.0 (6.0, 16.0) h. In addition, in [9] (setting [16]), the AUC0‐24h is 1340 ng·h/mL, the AUC0‐last is 2170 ng·h/mL, the AUC_%Extrap_obs is given as 0.91 (52.4) % and the Cmax was 72.8 (17.6) ng/mL. In series [9] (setting [13]), the t½ was 14.5 (2.4) h and the Tmax is 6.0 (4.0, 12.0) h.
